# Data: ChEMBL document CHEMBL1123921, “Quinolonecarboxylic acids. 2. Synthesis and antibacterial evaluation of 7-oxo-2,3-dihydro-7H-pyrido[1,2,3-de][1,4]benzothiazine-6-carboxylic acids” (J Med Chem, 1987)
# What was measured:
# Type in all cases: functional
# Enterobacter cloacae = experiment: In vitro antibacterial activity against clinical isolates of Enterobacter cloacae 041 (gram negative) by agar dilution assay.
# In short: (§1)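 Agar dilution on Isosensitest agar; compound incorporated by twofold serial dilution. Overnight broth cultures delivered by multipoint inoculator at 10⁵ CFU per point. Plates read after 18 h at 37 °C. MIC taken as the lowest concentration giving complete growth inhibition.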
# Escherichia coli = experiment: In vitro antibacterial activity against clinical isolates of Escherichia coli 15 (gram negative) by agar dilution assay.; in short: as §1
# Klebsiella pneumoniae = experiment: In vitro antibacterial activity against clinical isolates of Klebsiella pneumoniae-4 (gram negative) by agar dilution assay.; in short: as §1
# Morganella morganii = experiment: In vitro antibacterial activity against clinical isolates of Proteus morganii 27 (gram negative) by agar dilution assay.; in short: as §1
# Pseudomonas aeruginosa = experiment: In vitro antibacterial activity against clinical isolates of Pseudomonas aeruginosa 2437 (gram negative) by agar dilution assay.; in short: as §1
# Staphylococcus aureus = experiment: In vitro antibacterial activity against clinical isolates of Staphylococcus aureus 18773 (gram-positive) by agar dilution assay.; in short: as §1
MIC (Enterobacter cloacae),MIC (Escherichia coli),MIC (Klebsiella pneumoniae),MIC (Morganella morganii),MIC (Pseudomonas aeruginosa),MIC (Staphylococcus aureus),SMILES
50 µg/mL,> 50 µg/mL,50 µg/mL,50 µg/mL,50 µg/mL,> 50 µg/mL,O=C(O)c1cn2c3c(cc(N4CCNCC4)cc3c1=O)SCC2
> 100 µg/mL,100 µg/mL,> 100 µg/mL,> 100 µg/mL,100 µg/mL,> 100 µg/mL,O=C(O)c1cn2c3c(cccc3c1=O)S(=O)(=O)CC2
12.5 µg/mL,3.12 µg/mL,6.25 µg/mL,6.25 µg/mL,> 100 µg/mL,25 µg/mL,O=C(O)c1cn2c3c(cc(Cl)cc3c1=O)SCC2
–,50 µg/mL,–,–,100 µg/mL,50 µg/mL,O=C(O)c1cn2c3c(cc(N4CCCC4)cc3c1=O)SCC2
> 50 µg/mL,> 50 µg/mL,> 50 µg/mL,> 50 µg/mL,100 µg/mL,> 50 µg/mL,O=C(O)c1cn2c3c(ccc(C(F)(F)F)c3c1=O)SCC2
25 µg/mL,3.12 µg/mL,25 µg/mL,> 50 µg/mL,> 50 µg/mL,3.12 µg/mL,O=C(O)c1cn2c3c(c(N4CCCC4)c(F)cc3c1=O)S(=O)(=O)CC2
> 50 µg/mL,> 50 µg/mL,> 50 µg/mL,> 50 µg/mL,> 50 µg/mL,0.39 µg/mL,O=C(O)c1cn2c3c(c(N4CCN(CC(F)(F)F)CC4)c(F)cc3c1=O)SCC2
–,> 50 µg/mL,–,> 50 µg/mL,100 µg/mL,50 µg/mL,O=C(O)c1cn2c3c(cc(N4CCN(C(=O)C(F)(F)F)CC4)cc3c1=O)SCC2
1.56 µg/mL,1.56 µg/mL,1.56 µg/mL,3.12 µg/mL,3.12 µg/mL,< 0.39 µg/mL,O=C(O)c1cn2c3c(c(N4CCCC4)c(F)cc3c1=O)SCC2
–,> 50 µg/mL,–,–,–,–,O=C(O)c1cn2c3c(c(Cl)c(F)cc3c1=O)S(=O)(=O)CC2
3.12 µg/mL,6.25 µg/mL,6.25 µg/mL,25 µg/mL,100 µg/mL,3.12 µg/mL,CC1CN(c2c(F)cc3c(=O)c(C(=O)O)cn4c3c2SCC4)CC(C)N1 (stereo unspecified)
25 µg/mL,6.25 µg/mL,25 µg/mL,12.5 µg/mL,50 µg/mL,25 µg/mL,O=C(O)c1cn2c3c(cccc3c1=O)SCC2
> 100 µg/mL,> 100 µg/mL,> 100 µg/mL,> 100 µg/mL,> 100 µg/mL,> 100 µg/mL,O=C(O)c1cn2c3c(c(Cl)c(F)cc3c1=O)[S+]([O-])CC2 (stereo unspecified)
> 50 µg/mL,> 50 µg/mL,12.5 µg/mL,1.56 µg/mL,> 50 µg/mL,0.78 µg/mL,O=C(O)c1cn2c3c(c(Cl)c(Cl)cc3c1=O)SCC2
–,50 µg/mL,–,> 50 µg/mL,> 50 µg/mL,50 µg/mL,O=C(O)c1cn2c3c(cc(N4CCN(Cc5ccccc5)CC4)cc3c1=O)SCC2

SMILES,MIC (Enterobacter cloacae),MIC (Escherichia coli),MIC (Klebsiella pneumoniae),MIC (Morganella morganii),MIC (Pseudomonas aeruginosa),MIC (Staphylococcus aureus)
O=C(O)c1cn2c3c(c(N4CCNCC4)c(F)cc3c1=O)SCC2,< 0.39 µg/mL,0.39 µg/mL,< 0.39 µg/mL,1.56 µg/mL,12.5 µg/mL,0.78 µg/mL
O=C(O)c1cn2c3c(cc(F)c(N4CCNCC4)c3c1=O)SCC2,> 100 µg/mL,> 100 µg/mL,> 100 µg/mL,> 100 µg/mL,> 100 µg/mL,> 100 µg/mL
O=C(O)c1cn2c3c(c(Cl)c(N4CCNCC4)cc3c1=O)SCC2,> 50 µg/mL,> 50 µg/mL,> 50 µg/mL,> 50 µg/mL,> 50 µg/mL,> 50 µg/mL
